According to ChEMBL document CHEMBL5058577, “EUbOPEN Chemogenomics Library 2 (Multiplex)” (2022):
Values joined by “and” are separate entries in the source; they are usually repeats but may differ in a detail not shown here. Equal values may be shown once.

Test system: HEK-293T
Assay: Multiplex assay against HEK293T
Assay type: toxicity, cell-based
Details: human
Procedure, shortened: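 Imaging took place on a CQ1 microscope at 37°C and 5% CO2 once compound had been added to live cells stained at seeding with Hoechst33342, BioTracker Green Microtubule Cytoskeleton Dye, MitoTracker Red and Annexin V Alexa Fluor 680. CellPathfinder machine-learning gating classed cells as Hoechst high-intensity objects or normal cells, classed normal cells as having healthy, pyknosed or fragmented nuclei, and classed pyknosed cells as mitotic or apoptotic. Tubulin, mitochondrial-mass and membrane-permeability phenotypes are per cents of the healthy-nucleus cells.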

[1] = 12 h, 10 µM, compound concentration 10 uM, replicate 1
[2] = 12 h, 10 µM, compound concentration 10 uM, replicate 2
[3] = 24 h, 10 µM, compound concentration 10 uM, replicate 1
[4] = 24 h, 10 µM, compound concentration 10 uM, replicate 2
[5] = 48 h, 10 µM, compound concentration 10 uM, replicate 1
[6] = 48 h, 10 µM, compound concentration 10 uM, replicate 2
[7] = 12 h, 1 µM, compound concentration 1 uM, replicate 1
[8] = 12 h, 1 µM, compound concentration 1 uM, replicate 2
[9] = 24 h, 1 µM, compound concentration 1 uM, replicate 1
[10] = 24 h, 1 µM, compound concentration 1 uM, replicate 2
[11] = 48 h, 1 µM, compound concentration 1 uM, replicate 1
[12] = 48 h, 1 µM, compound concentration 1 uM, replicate 2

CC(=O)O[C@H]1C(=O)[C@@]2(C)[C@H]([C@H](OC(=O)c3ccccc3)[C@]3(O)C[C@H](OC(=O)[C@H](O)[C@@H](NC(=O)c4ccccc4)c4ccccc4)C(C)=C1C3(C)C)[C@]1(OC(C)=O)CO[C@@H]1C[C@@H]2O [PACLITAXEL]
Population Apoptotic (%) [1]: 41% and 51%
Population Fragmented Nuclei (%) [1]: 7% and 4%
Population Healthy Nuclei (%) [1]: 74% and 79%
Population Hoechst High Intensity Objects (%) [1]: 16% and 12%
Population Membrane Permeable-Phenotype (%) [1]: 0%
Population Mitochondria Different-Phenotype (%) [1]: 79% and 70%
Population Mitotic Cells (%) [1]: 58% and 48%
Population Normal (%) [1]: 83% and 87%
Population Pyknosed Nuclei (%) [1]: 17% and 15%
Population Tubulin-Different-Phenotype (%) [1]: 11% and 9%
Population Apoptotic (%) [2]: 56% and 47%
Population Fragmented Nuclei (%) [2]: 5% and 2%
Population Healthy Nuclei (%) [2]: 64% and 75%
Population Hoechst High Intensity Objects (%) [2]: 14%
Population Mitochondria Different-Phenotype (%) [2]: 84% and 85%
Population Mitotic Cells (%) [2]: 43% and 52%
Population Normal (%) [2]: 85%
Population Pyknosed Nuclei (%) [2]: 29% and 22%
Population Tubulin-Different-Phenotype (%) [2]: 16% and 17%
Population Apoptotic (%) [3]: 35% and 34%
Population Fragmented Nuclei (%) [3]: 10% and 9%
Population Healthy Nuclei (%) [3]: 70% and 73%
Population Hoechst High Intensity Objects (%) [3]: 16% and 14%
Population Membrane Permeable-Phenotype (%) [3]: 0%
Population Mitochondria Different-Phenotype (%) [3]: 72% and 68%
Population Mitotic Cells (%) [3]: 64% and 65%
Population Normal (%) [3]: 83% and 85%
Population Pyknosed Nuclei (%) [3]: 18% and 16%
Population Tubulin-Different-Phenotype (%) [3]: 8% and 7%
Population Apoptotic (%) [4]: 47% and 55%
Population Fragmented Nuclei (%) [4]: 8% and 7%
Population Healthy Nuclei (%) [4]: 75%
Population Hoechst High Intensity Objects (%) [4]: 15%
Population Mitochondria Different-Phenotype (%) [4]: 82% and 75%
Population Mitotic Cells (%) [4]: 52% and 44%
Population Normal (%) [4]: 84%
Population Pyknosed Nuclei (%) [4]: 17%
Population Tubulin-Different-Phenotype (%) [4]: 16% and 11%
Population Apoptotic (%) [5]: 29% and 38%
Population Fragmented Nuclei (%) [5]: 15% and 10%
Population Healthy Nuclei (%) [5]: 68% and 75%
Population Hoechst High Intensity Objects (%) [5]: 11% and 10%
Population Membrane Permeable-Phenotype (%) [5]: 0%
Population Mitochondria Different-Phenotype (%) [5]: 64% and 60%
Population Mitotic Cells (%) [5]: 70% and 62%
Population Normal (%) [5]: 88% and 89%
Population Pyknosed Nuclei (%) [5]: 15% and 14%
Population Tubulin-Different-Phenotype (%) [5]: 2% and 6%
Population Apoptotic (%) [6]: 69% and 57%
Population Fragmented Nuclei (%) [6]: 13%
Population Healthy Nuclei (%) [6]: 70% and 73%
Population Mitochondria Different-Phenotype (%) [6]: 70% and 68%
Population Mitotic Cells (%) [6]: 30% and 42%
Population Pyknosed Nuclei (%) [6]: 19% and 13%
Population Tubulin-Different-Phenotype (%) [6]: 11%

C[C@H](NC(=O)c1c(C(F)F)nn(C)c1Oc1cccc(C(F)(F)F)c1)c1ccc(C(=O)O)cc1 [PALUPIPRANT]
Population Apoptotic (%) [7]: 40%
Population Fragmented Nuclei (%) [7]: 6%
Population Healthy Nuclei (%) [7]: 80%
Population Hoechst High Intensity Objects (%) [7]: 7%
Population Membrane Permeable-Phenotype (%) [7]: 0%
Population Mitochondria Different-Phenotype (%) [7]: 44%
Population Mitotic Cells (%) [7]: 59%
Population Normal (%) [7]: 92%
Population Pyknosed Nuclei (%) [7]: 13%
Population Tubulin-Different-Phenotype (%) [7]: 28%
Total Cell Count [7]: 407
Population Apoptotic (%) [8]: 27%
Population Healthy Nuclei (%) [8]: 83%
Population Hoechst High Intensity Objects (%) [8]: 5%
Population Mitochondria Different-Phenotype (%) [8]: 60%
Population Mitotic Cells (%) [8]: 72%
Population Normal (%) [8]: 94%
Population Pyknosed Nuclei (%) [8]: 10%
Total Cell Count [8]: 475
Population Apoptotic (%) [1]: 38%
Population Fragmented Nuclei (%) [1]: 7%
Population Healthy Nuclei (%) [1]: 76%
Population Hoechst High Intensity Objects (%) [1]: 7%
Population Membrane Permeable-Phenotype (%) [1]: 0%
Population Mitochondria Different-Phenotype (%) [1]: 55%
Population Mitotic Cells (%) [1]: 61%
Population Normal (%) [1]: 92%
Population Pyknosed Nuclei (%) [1]: 16%
Population Tubulin-Different-Phenotype (%) [1]: 40%
Total Cell Count [1]: 371
Population Apoptotic (%) [2]: 60%
Population Fragmented Nuclei (%) [2]: 5%
Population Healthy Nuclei (%) [2]: 77%
Population Hoechst High Intensity Objects (%) [2]: 10%
Population Mitochondria Different-Phenotype (%) [2]: 68%
Population Mitotic Cells (%) [2]: 40%
Population Normal (%) [2]: 89%
Population Pyknosed Nuclei (%) [2]: 17%
Population Tubulin-Different-Phenotype (%) [2]: 27%
Total Cell Count [2]: 293
Population Apoptotic (%) [9]: 36%
Population Fragmented Nuclei (%) [9]: 9%
Population Healthy Nuclei (%) [9]: 80%
Population Hoechst High Intensity Objects (%) [9]: 5%
Population Membrane Permeable-Phenotype (%) [9]: 1%
Population Mitochondria Different-Phenotype (%) [9]: 27%
Population Mitotic Cells (%) [9]: 63%
Population Normal (%) [9]: 94%
Population Pyknosed Nuclei (%) [9]: 10%
Population Tubulin-Different-Phenotype (%) [9]: 18%
Total Cell Count [9]: 527
Population Apoptotic (%) [10]: 46%
Population Fragmented Nuclei (%) [10]: 7%
Population Healthy Nuclei (%) [10]: 83%
Population Hoechst High Intensity Objects (%) [10]: 4%
Population Membrane Permeable-Phenotype (%) [10]: 0%
Population Mitochondria Different-Phenotype (%) [10]: 35%
Population Mitotic Cells (%) [10]: 53%
Population Normal (%) [10]: 95%
Population Pyknosed Nuclei (%) [10]: 9%
Population Tubulin-Different-Phenotype (%) [10]: 19%
Total Cell Count [10]: 604
Population Apoptotic (%) [3]: 26%
Population Fragmented Nuclei (%) [3]: 9%
Population Healthy Nuclei (%) [3]: 74%
Population Hoechst High Intensity Objects (%) [3]: 3%
Population Membrane Permeable-Phenotype (%) [3]: 0%
Population Mitochondria Different-Phenotype (%) [3]: 46%
Population Mitotic Cells (%) [3]: 73%
Population Normal (%) [3]: 96%
Population Pyknosed Nuclei (%) [3]: 16%
Population Tubulin-Different-Phenotype (%) [3]: 29%
Total Cell Count [3]: 465
Population Apoptotic (%) [4]: 55%
Population Fragmented Nuclei (%) [4]: 7%
Population Healthy Nuclei (%) [4]: 79%
Population Hoechst High Intensity Objects (%) [4]: 7%
Population Mitochondria Different-Phenotype (%) [4]: 52%
Population Mitotic Cells (%) [4]: 44%
Population Normal (%) [4]: 92%
Population Pyknosed Nuclei (%) [4]: 13%
Population Tubulin-Different-Phenotype (%) [4]: 19%
Total Cell Count [4]: 353
Population Apoptotic (%) [11]: 25%
Population Fragmented Nuclei (%) [11]: 13%
Population Healthy Nuclei (%) [11]: 79%
Population Hoechst High Intensity Objects (%) [11]: 2%
Population Membrane Permeable-Phenotype (%) [11]: 1%
Population Mitochondria Different-Phenotype (%) [11]: 17%
Population Mitotic Cells (%) [11]: 75%
Population Normal (%) [11]: 97%
Population Pyknosed Nuclei (%) [11]: 7%
Population Tubulin-Different-Phenotype (%) [11]: 13%
Total Cell Count [11]: 916
Population Apoptotic (%) [12]: 21%
Population Fragmented Nuclei (%) [12]: 14%
Population Healthy Nuclei (%) [12]: 78%
Population Hoechst High Intensity Objects (%) [12]: 4%
Population Membrane Permeable-Phenotype (%) [12]: 0%
Population Mitochondria Different-Phenotype (%) [12]: 18%
Population Mitotic Cells (%) [12]: 78%
Population Normal (%) [12]: 95%
Population Pyknosed Nuclei (%) [12]: 6%
Population Tubulin-Different-Phenotype (%) [12]: 9%
Total Cell Count [12]: 867
Population Apoptotic (%) [5]: 29%
Population Fragmented Nuclei (%) [5]: 18%
Population Healthy Nuclei (%) [5]: 75%
Population Hoechst High Intensity Objects (%) [5]: 1%
Population Membrane Permeable-Phenotype (%) [5]: 1%
Population Mitochondria Different-Phenotype (%) [5]: 24%
Population Mitotic Cells (%) [5]: 70%
Population Normal (%) [5]: 98%
Population Pyknosed Nuclei (%) [5]: 6%
Population Tubulin-Different-Phenotype (%) [5]: 16%
Total Cell Count [5]: 821
Population Apoptotic (%) [6]: 28%
Population Fragmented Nuclei (%) [6]: 15%
Population Healthy Nuclei (%) [6]: 77%
Population Hoechst High Intensity Objects (%) [6]: 3%
Population Membrane Permeable-Phenotype (%) [6]: 0%
Population Mitochondria Different-Phenotype (%) [6]: 28%
Population Mitotic Cells (%) [6]: 71%
Population Normal (%) [6]: 96%
Population Tubulin-Different-Phenotype (%) [6]: 17%
Total Cell Count [6]: 554
